MrgX1 allo act: positive allosteric modulators of MrgX1, primary screen, HEK293 cells, Fluo-4 calcium flux; Mas-related G-protein coupled receptor member X1 (Homo sapiens), Q96LB2; FDSS; stronger effect = higher value; B-score at 10 µM; hit rate 0.63% among 310,000;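 active = plate-corrected calcium response at least 3 library SD above typical, normal starting fluorescence, not activating the receptor alone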;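 also: compound read alongside a low EC10 to EC30 dose of BAM8-22 agonist; peak minus trough fluorescence over baseline measured at the second addition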
Target sequence (Q96LB2 whole entry, looked up): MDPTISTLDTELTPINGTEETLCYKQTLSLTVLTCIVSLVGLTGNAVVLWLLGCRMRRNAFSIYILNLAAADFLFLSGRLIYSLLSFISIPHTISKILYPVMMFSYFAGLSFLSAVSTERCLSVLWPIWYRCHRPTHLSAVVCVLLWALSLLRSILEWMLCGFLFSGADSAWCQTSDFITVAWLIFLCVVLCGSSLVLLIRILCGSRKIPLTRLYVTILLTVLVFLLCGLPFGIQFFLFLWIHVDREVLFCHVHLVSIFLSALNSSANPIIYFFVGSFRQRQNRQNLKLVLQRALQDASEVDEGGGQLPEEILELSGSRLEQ
MrgX1 ag: agonists of human MrgX1 receptor, primary screen, HEK293 cells, Fluo-4 calcium flux. Mas-related G-protein coupled receptor member X1 (Homo sapiens), Q96LB2. Fluo-4 calcium fluorescence, agonist mode; stronger effect = higher value. B-score at 10 µM. hit rate 0.44% among 310,000. AID 588627, 2011;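 active = calcium response B-score plate-corrected fluorescence ratio at least 3 library SD, with starting fluorescence B-score inside 5 SD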
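Material – MrgX1-expressing HEK293 cells · Input – 15,000 cells seeded per well · Dosing – compound as first of three additions · Times – overnight seeding, then 1 h dark dye loading · Measured by – kinetic Fluo-4 NW fluorescence of intracellular calcium · Read-out – B-scored fluorescence response ratio · Benchmarks – positive and negative control wells on each plate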
MrgX1 antag: antagonists of human MrgX1 receptor, primary screen, HEK293 cells, Fluo-4 calcium flux | BAM8-22 antagonism; stronger effect = lower value | B-score at 10 µM | hit rate 1.3% among 310,000 | Mas-related G-protein coupled receptor member X1 (Homo sapiens), Q96LB2;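 active = calcium-response B-score plate-corrected more than 3 library SD below zero, starting fluorescence within 5 deviations, no agonist response on first addition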;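 also: peak minus trough fluorescence over baseline after final BAM8-22 challenge near maximal dose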
RGS4 block: RGS4 inhibitors, primary screen, cell-based, HEK293 M3R inducible RGS4, calcium flux; hit rate 0.45% among 310,000; B-score at 10 µM; Fluo-4 calcium flux; stronger effect = higher value; triggered by carbachol at its EC20; Regulator of G-protein signaling 4 (Homo sapiens), P49798;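 active = B-score, a plate-corrected calcium signal, over three deviations above library mean, with baseline fluorescence within five deviations of library mean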;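 also: RGS4 expression induced by doxycycline in cells with stable M3 receptor; B-score is computed from the integrated fluorescence ratio over baseline after carbachol; higher B-score means a larger calcium signal and so more RGS4 inhibition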
Target sequence (P49798 whole entry, looked up): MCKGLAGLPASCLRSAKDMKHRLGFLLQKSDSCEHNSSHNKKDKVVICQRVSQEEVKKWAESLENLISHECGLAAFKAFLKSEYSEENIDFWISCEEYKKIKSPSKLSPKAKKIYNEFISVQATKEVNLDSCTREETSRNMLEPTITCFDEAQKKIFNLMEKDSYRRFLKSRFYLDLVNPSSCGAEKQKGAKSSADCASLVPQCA
RGS4 pot: RGS4 potentiators or activators, primary screen, cell-based, HEK293 M3R inducible RGS4, calcium flux; hit rate 0.92% among 310,000; carbachol calcium flux Fluo4; stronger effect = lower value; B-score at 10 µM;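 active = B-score of the integrated calcium signal more than 4 SD below the library mean, with starting fluorescence not abnormally high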;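 also: negative B-score means reduced calcium response which marks RGS4 activation or potentiation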
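Also added: carbachol at ECmax as muscarinic agonist stimulus; Assay system: HEK293 cells with stable M3R and inducible RGS4; Timing: overnight RGS4 induction, 30 min dye load 37 °C, 20 min compound RT; Measured by: Fluo4-AM (2 µM) calcium-flux fluorescence, kinetic read.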
* marks the source's active call; other numbers are inactive results; i = inactive; · = no result shown. Compounds with a hit are over-represented: about 3.5% of the library has one in this group of screens.

SMILES | MrgX1 allo act | MrgX1 ag | MrgX1 antag | RGS4 block | RGS4 pot
O=[N+]([O-])c1c(Nc2ccccc2O)cc(Cl)c2nonc12 | i | i | -11.8* | i | i
COc1cccc(CNc2cccc3cccnc23)c1O | 15.1* | i | i | i | i
Cc1cc(C)c(C)c(S(=O)(=O)NCc2ccc(C(=O)N3CCOCC3)cc2)c1C | i | i | i | i | i
CCCC(=O)C1=C(O)C(C(=O)OC)C(C)(C)CC1=Nc1cccc2ccccc12 (stereo not given) | 8.07* | i | i | i | i
CCN(CC)S(=O)(=O)c1cccc(C(=O)Nc2ccc(S(=O)(=O)NC3=NCCCCC3)cc2)c1 | i | i | i | i | i
COc1ccc(C2(c3ccc(OC)cc3)NC(=O)N(CC(=O)Nc3ccc(C(=O)N(C)C)cc3)C2=O)cc1 | i | i | -6.42* | i | i
COc1cc(C(c2c(O)nc(SC)[nH]c2=O)c2c(O)nc(SC)[nH]c2=O)cc(OC)c1OC | i | i | -4.68* | i | i
CCC(C)N(C)C1CCN(C(=S)Nc2cccc(SC)c2)CC1 (stereo not given) | i | i | i | i | i
CN(Cc1ccccc1)Cc1c[nH]c2ccccc12 | i | i | i | i | i
O=C(c1ccc(S(=O)(=O)Cc2cc(F)ccc2F)c([N+](=O)[O-])c1)N1CCCC1 | 7.2* | i | i | i | i
COCCNC(=O)c1cccc(OC2CCN(C(C)COc3ccccc3)CC2)c1 (stereo not given) | i | 31.8* | i | i | i
Cc1ccc(N2CN(CCc3ccccc3)CNC2=S)cc1 | i | i | i | i | i
CCCn1c2ccc(C)cc2c2nnc(SCCN3CCOCC3)nc21 | i | i | i | i | i
CC1(C)Cc2noc(N)c2C(C)(C)N1O | i | i | -6.29* | i | i
CC(C)Cc1ccc(C(C)C(=O)OCC(=O)c2c[nH]c3ccccc23)cc1 (stereo not given) | i | i | i | i | -7.34*
Cc1ccccc1-n1c(SCc2c(C)noc2C)nnc1-c1c[nH]c2ccccc12 | i | i | -4.54* | i | i
COc1ccccc1Oc1ncnc2sccc12 | i | i | i | i | i
OC1(c2cccs2)CN(c2ccc(Cl)cc2)C2=[N+]1CCCS2 (stereo not given) | i | 28* | i | i | i
C=CCNC(=O)C(C#N)c1nc2ccccc2nc1N1CCCCCC1 (stereo not given) | 7.65* | i | i | i | i
CCCCCCCCn1ccc(=N)cc1 | i | i | i | i | i
CCc1nn2c(=O)cc(COc3ccc(/C=C4\C(=N)N5N=C(C)SC5=NC4=O)cc3)nc2s1 | 9.4* | i | -4.53* | i | i
CC1CCc2c(nc3ncnn3c2NCCN(C)C)C1 (stereo not given) | i | i | i | i | i
COC(=O)c1ccc(NC(=O)c2cccc(C)c2[N+](=O)[O-])cc1 | i | i | -6.25* | i | i
O=C(Nc1ccc(O)cc1)c1ccc2c(c1)C(=O)N(N1C(=O)c3ccccc3C1=O)C2=O | i | i | -5.75* | i | i
CCOc1ccc(N(C)c2ccc(/C=C3/SC(=S)NC3=O)cc2)cc1 | i | 35.2* | i | i | i
SMILES | MrgX1 allo act | MrgX1 ag | MrgX1 antag | RGS4 block | RGS4 pot
Cc1nn(Cc2ccccc2Cl)c2sc(C(=O)Nc3nccs3)cc12 | i | i | i | i | i
COC(=O)c1cccc(NC(=O)c2cccnc2C(=O)O)c1C | i | i | i | i | i
CC(=O)NC(Cc1ccccc1C)C(=O)NC1CCN(C(=O)c2cccc(C)c2)CC1 (stereo not given) | i | i | i | i | i
CSCC[C@H](NC(=O)N1CCn2c1nc1ccccc12)C(=O)NCc1ccccc1 | i | i | i | i | i
O=C(NCc1csc2ccccc12)Nc1cc(Cl)cc(Cl)c1 | i | i | -4.57* | i | i
COc1ccccc1NC(=O)CSc1nnnn1-c1ccc(C(=O)O)cc1 | i | i | i | i | i
O=C1c2ccccc2C(=O)C1c1ccc(Cl)cc1 | i | i | -6.48* | i | i
COc1ccccc1N1C(=O)CC(N2CCN(c3ccc(Cl)cc3)CC2)C1=O (stereo not given) | i | i | i | i | i
CCN=C1SC(C(=O)Nc2ccc(Cl)c(Cl)c2)CC(=O)N1CC (stereo not given) | i | i | i | i | i
O=C(N/N=C/c1ccc(F)cc1)c1cccc(NC(=O)c2ccc(F)cc2)c1 | i | i | i | i | -7.33*
Cc1ccc2nc(-c3ccccc3)cc(C(=O)N(C)CC(=O)Nc3ccccc3Br)c2c1 | i | i | i | i | -9.16*
Fc1ccc(Br)cc1C1C=C(c2ccc(Br)cc2)Nc2ncnn21 (stereo not given) | i | i | i | i | i
COc1ccc(N2CCN(C(=O)c3cc(-c4cc(OC)ccc4OC)nc4ccccc34)CC2)cc1 | i | i | i | i | -7.03*
CSCC[C@H](NC(=O)N1CCn2c1nc1ccccc12)C(=O)N[C@H](Cc1ccccc1)C(=O)O | i | i | -7.64* | i | i
O=C(c1cc2c(F)cccc2s1)N1CCCC1 | i | i | i | i | i
CCCOc1ccc(NC(=O)Cc2ccc(S(=O)(=O)N3CCOCC3)s2)cc1OCCC | i | i | -4.68* | i | i
Cc1onc(-c2ccccc2)c1C(=O)N/N=C/C=C/c1ccccc1 | i | i | i | i | i
COc1ccccc1-n1cc(CN2CCN(C3CCCC3)C(CCO)C2)cn1 (stereo not given) | i | i | i | i | i
C=CCn1c(=O)c(C(=O)NCc2ccccc2)c(O)c2ccccc21 | i | i | i | i | -7.08*
COC(=O)c1ccc(C2c3c(oc4ccc(Cl)cc4c3=O)C(=O)N2CCN2CCOCC2)cc1 (stereo not given) | i | i | i | i | i
COc1cc(/C=C2\C(=N)N3N=C(C(C)C)SC3=NC2=O)ccc1OCCOc1ccc(NC(C)=O)cc1 | 13.8* | i | i | i | i
COc1ccc(NC(=O)c2ccccc2NC(=O)c2ccco2)c(OC)c1 | i | i | i | i | i
COc1ccccc1/C=C/CN1CCCC(CCC(=O)NCc2ccc(F)c(F)c2)C1 (stereo not given) | i | i | i | i | i
O=C1CC(c2ccc(Cl)cc2)CC(=O)C1CS(=O)(=O)c1ccccc1 (stereo not given) | i | i | i | i | -7.17*
CN1C=CC=C/C1=C1\SC(=S)N(c2ccccc2)C1=O | i | i | i | i | i
CCOc1cc(/C=N/NC(=O)C(O)(c2ccccc2)c2ccccc2)ccc1OC(=O)c1ccco1 | i | i | i | i | -10.2*
